Columns and labels:
A549 = experiment: Cytotoxicity against human A549 cells assessed as cell growth inhibition measured after 48 hrs by sulforhodamine B assay; assay type: functional, cell-based; conditions: A549, 48 h
Outline: (§1)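 The SRB assay was run on ATCC-derived human tumor lines maintained at the Korea Research Institute of Chemical Technology. Read-out was cell growth. IC50 is the concentration giving 50% growth inhibition. Cisplatin served as positive control.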

SK-OV-3 = experiment: Cytotoxicity against human SKOV3 cells assessed as cell growth inhibition measured after 48 hrs by sulforhodamine B assay; assay type: functional, cell-based; conditions: SK-OV-3, 48 h; outline: as §1
SK-MEL-2 = experiment: Cytotoxicity against human SK-MEL-2 cells assessed as cell growth inhibition measured after 48 hrs by sulforhodamine B assay; assay type: functional, cell-based; conditions: SK-MEL-2, 48 h; outline: as §1
HCT-15 = experiment: Cytotoxicity against human HCT15 cells assessed as cell growth inhibition measured after 48 hrs by sulforhodamine B assay; assay type: functional, cell-based; conditions: HCT-15, 48 h; outline: as §1
BV-2 = experiment: Antiinflammatory activity in mouse BV2 cells assessed as inhibition of LPS-induced nitric oxide production measured after 24 hrs by Griess assay; assay type: functional, cell-based; conditions: BV-2, 24 h
Outline: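 Murine microglial BV2 cells were seeded at 4 × 10^4 cells/well and exposed to a range of compound concentrations. LPS (100 ng/mL) was added and cells were incubated 24 h. Nitrite in the medium was reacted 10 min with Griess reagent (0.1% N-1-naphthylethylenediamine dihydrochloride, 1% sulfanilamide in 5% phosphoric acid), read at 570 nm and quantified against a sodium nitrite standard curve. IC50 values are reported.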

[1] = Cytotoxicity against mouse BV2 cells assessed as cell viability at 20 uM measured after 24 hrs by MTT assay relative to control; assay type: cell-based, BV-2; conditions: read-out: Activity
Outline: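 BV2 cells under the NO assay conditions (LPS 100 ng/mL, 24 h) were given 20 μM of each compound, with some data collected at 5 μM. Viability was measured by MTT and expressed as percent. Values are means ± SD of three independent experiments.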

C6 [2] = experiment: Neuroprotective activity in rat C6 cells assessed as induction of nerve growth factor secretion at 20 uM measured after 24 hrs by ELISA relative to control; assay type: functional
Outline: (§2)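 Rat C6 glioma cells were seeded at 1 × 10^5 cells/well. After 24 h they were switched to serum-free DMEM and treated with compound (20 μM, some at 5 μM) for 24 h. NGF secreted into the conditioned medium was quantified by ELISA and expressed as percent of untreated control (100%). Values are means ± SD of three independent experiments.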

[3] = Cytotoxicity against rat C6 cells assessed as cell viability at 20 uM measured after 24 hrs by MTT assay relative to control; assay type: cell-based; conditions: read-out: Activity
Outline: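 Rat C6 glioma cells were seeded at 1 × 10^5 cells/well. After 24 h they were switched to serum-free DMEM containing 20 μM compound for another 24 h. Viability was determined by MTT as percent of untreated control, some data at 5 μM. Values are means ± SD of three independent experiments.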

[4] = Cytotoxicity against mouse BV2 cells assessed as cell viability at 5 uM measured after 24 hrs by MTT assay relative to control; assay type: cell-based, BV-2; conditions: read-out: Activity
Outline: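 BV2 murine microglia were seeded at 4 × 10^4 cells/well, exposed to compound (5 μM here), and stimulated with LPS 100 ng/mL for 24 h. Viability was read by MTT and expressed as % of control. Values are means ± SD of three independent experiments.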

C6 [5] = experiment: Neuroprotective activity in rat C6 cells assessed as induction of nerve growth factor secretion at 5 uM measured after 24 hrs by ELISA relative to control; assay type: functional; outline: as §2
[6] = Cytotoxicity against rat C6 cells assessed as cell viability at 5 uM measured after 24 hrs by MTT assay relative to control; assay type: cell-based; conditions: read-out: Activity
Outline: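 C6 glioma cells were seeded at 1 × 10^5 cells/well, grown 24 h, then switched to serum-free DMEM with compound (5 μM here) for another 24 h. Viability was read by MTT as % of untreated cells. Values are means ± SD of three independent experiments.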

SMILES: C/C(=C\C(=O)C[C@@H](C)[C@@H]1CC=C2C3=CC[C@H]4C(C)(C)[C@H](O)CC[C@]4(C)[C@@H]3CC[C@]21C)C(=O)O
- IC50 (A549): > 10 µM
- IC50 (SK-OV-3): > 10 µM
- IC50 (SK-MEL-2): 7.2 µM
- IC50 (HCT-15): > 10 µM
- IC50 (BV-2): 10.3 µM
- viability at 24 h, 20 µM [1]: 9.9%
- Activity (C6 [2]): 156%
- viability at 24 h, 20 µM [3]: 85.7%

SMILES: C/C(=C\CC[C@@H](C)[C@H]1CC[C@@]2(C)[C@@H]3CC[C@H]4C(C)(C)[C@@H](O)CC[C@@]45C[C@@]35CC[C@]12C)C(=O)O [MANGIFEROLIC ACID]
- IC50 (BV-2): 12.8 µM
- viability at 24 h, 20 µM [1]: 35.2%
- Activity (C6 [2]): 128.6%
- viability at 24 h, 20 µM [3]: 79.3%

SMILES: CC1(C)O[C@H]2C[C@H]3C(=C[C@]21O)CC[C@@H]1[C@]3(C)CCC[C@@]1(C)C(=O)O
- Activity (C6 [2]): 136.9%
- viability at 24 h, 20 µM [3]: 99%

SMILES: C=C[C@@]1(C)O[C@]2(C)CC[C@H]3C(C)(C)CCC[C@]3(C)[C@H]2C[C@H]1O
- IC50 (BV-2): 25 µM
- viability at 24 h, 20 µM [1]: 112%

SMILES: CC1=CC(O)(C[C@@H](C)[C@]2(C)CC=C3C4=CC[C@H]5C(C)(C)[C@H](O)CC[C@]5(C)[C@@H]4CC[C@]32C)OC1=O (stereo not given in full)
- IC50 (A549): > 10 µM
- IC50 (SK-OV-3): > 10 µM
- IC50 (SK-MEL-2): 4.2 µM
- IC50 (HCT-15): > 10 µM
- IC50 (BV-2): 4 µM
- viability at 24 h, 20 µM [1]: 9.7%
- viability at 24 h, 5 µM [4]: 154%
- Activity (C6 [2]): 121.7%
- Activity (C6 [5]): 158.1%
- viability at 24 h, 20 µM [3]: 56.7%
- viability at 24 h, 5 µM [6]: 108%

SMILES: CCCCC/C=C/C(=O)CCc1ccc(O)c(OC)c1 [SHOGAOL]
- Activity (C6 [2]): 158.2%
- viability at 24 h, 20 µM [3]: 110%

SMILES: C=C(C)[C@@H]1CC=C2[C@@H](CC=C3[C@@]2(C)CC[C@@]3(C)[C@H](C)C[C@@H]2C[C@@H](C)C(=O)O2)[C@@]1(C)CCC(=O)OC
- IC50 (A549): 2.4 µM
- IC50 (SK-OV-3): 6.2 µM
- IC50 (SK-MEL-2): 1.7 µM
- IC50 (HCT-15): 2.3 µM
- IC50 (BV-2): 39.7 µM
- viability at 24 h, 20 µM [1]: 86.8%

SMILES: C/C(=C\C(=O)C[C@@H](C)[C@H]1CC[C@@]2(C)C3=CC[C@H]4C(C)(C)C(=O)CC[C@]4(C)[C@@H]3CC[C@]12C)C(=O)O
- IC50 (A549): 8.7 µM
- IC50 (SK-OV-3): 7.7 µM
- IC50 (SK-MEL-2): 3.2 µM
- IC50 (HCT-15): > 10 µM
- IC50 (BV-2): 10.5 µM
- viability at 24 h, 20 µM [1]: 19.4%
- Activity (C6 [2]): 153.9%
- viability at 24 h, 20 µM [3]: 62.2%

SMILES: C=C(C)[C@@H]1C=CC2=C3CC[C@@](C)([C@H](C)CC(=O)C[C@@H](C)C(=O)O)[C@]3(C)CC[C@H]2[C@@]1(C)CCC(=O)O
- Activity (C6 [2]): 146.1%
- viability at 24 h, 20 µM [3]: 110%

SMILES: C/C(=C\CO)[C@H](O)C[C@@H]1[C@@]2(C)CCCC(C)(C)[C@@H]2CC[C@@]1(C)O
- Activity (C6 [2]): 127.9%
- viability at 24 h, 20 µM [3]: 104%

SMILES: C/C(=C\CO)[C@@H](O)C[C@@H]1[C@@]2(C)CCCC(C)(C)[C@@H]2CC[C@@]1(C)O
- IC50 (BV-2): 19.5 µM
- viability at 24 h, 20 µM [1]: 122%
- Activity (C6 [2]): 125.7%
- viability at 24 h, 20 µM [3]: 99.8%

SMILES: CNC(=N)NCCC[C@H](N)C(=O)O [TILARGININE]
- viability at 24 h, 20 µM [1]: 105%

SMILES: CC1(C)CCC[C@]2(C)[C@H]3CC(=O)O[C@]3(C)CC[C@@H]12
- IC50 (BV-2): 20.3 µM
- viability at 24 h, 20 µM [1]: 131%

SMILES: C[C@@H]1C[C@]2(C[C@@H](C)[C@]3(CC[C@@]4(C)[C@@H]5CC[C@H]6C(C)(C)[C@H](O)CC[C@@]67C[C@@]57CC[C@@]43C)O2)OC1=O
- IC50 (A549): > 10 µM
- IC50 (SK-OV-3): > 10 µM
- IC50 (SK-MEL-2): 8.5 µM
- IC50 (HCT-15): > 10 µM
- Activity (C6 [2]): 149.3%
- viability at 24 h, 20 µM [3]: 107%

SMILES: CC1=CC(O)(C[C@@H](C)[C@H]2CC[C@@]3(C)C4=CC[C@H]5C(C)(C)C(=O)CC[C@]5(C)[C@@H]4CC[C@]23C)OC1=O (stereo not given in full)
- IC50 (A549): 9.4 µM
- IC50 (SK-OV-3): > 10 µM
- IC50 (SK-MEL-2): 4.1 µM
- IC50 (HCT-15): > 10 µM
- IC50 (BV-2): 10.2 µM
- viability at 24 h, 20 µM [1]: 15.9%

SMILES: C=C[C@@](C)(O)[C@H]1C[C@@H]2[C@@]3(C)CCCC(C)(C)[C@@H]3CC[C@@]2(C)O1
- IC50 (BV-2): 42.2 µM
- viability at 24 h, 20 µM [1]: 118%

SMILES: C=C(C)[C@@H]1CC=C2[C@@H](CC[C@]3(C)[C@@H]([C@H](C)C[C@@H]4C[C@@H](C)C(=O)O4)CC[C@@]23C)[C@@]1(C)CCC(=O)OC
- IC50 (A549): > 10 µM
- IC50 (SK-OV-3): > 10 µM
- IC50 (SK-MEL-2): 5.5 µM
- IC50 (HCT-15): 8.1 µM
- IC50 (BV-2): 17.3 µM
- viability at 24 h, 20 µM [1]: 123%

SMILES: C=C(CC(=O)C[C@@H](C)[C@H]1CC[C@@]2(C)C3=CC[C@H]4C(C)(C)C(=O)CC[C@]4(C)[C@@H]3CC[C@]12C)C(=O)O
- IC50 (BV-2): 15 µM
- viability at 24 h, 20 µM [1]: 125%
- Activity (C6 [2]): 178.9%
- viability at 24 h, 20 µM [3]: 98.5%

SMILES: C=C(C)[C@@H]1CC=C2[C@@H](CC[C@]23C(=C)CC[C@@]3(C)[C@H](C)CC(=O)/C=C(\C)C(=O)O)[C@@]1(C)CCC(=O)O
- IC50 (BV-2): 19.1 µM
- viability at 24 h, 20 µM [1]: 136%
- Activity (C6 [2]): 195.1%
- viability at 24 h, 20 µM [3]: 104%

SMILES: C/C(=C\CC[C@@H](C)[C@H]1CC[C@@]2(C)[C@@H]3CC[C@H]4C(C)(C)C(=O)CC[C@@]45C[C@@]35CC[C@]12C)C(=O)O [MANGIFERONIC ACID]
- IC50 (BV-2): 9 µM
- viability at 24 h, 20 µM [1]: 21%

SMILES: C=C[C@@]1(C)C=C2CC[C@@H]3[C@](C)(CCC[C@@]3(C)C(=O)O)[C@H]2CC1 [PIMARIC ACID]
- IC50 (BV-2): 13.6 µM
- viability at 24 h, 20 µM [1]: 117%

SMILES: C[C@]12CCC[C@@](C)(C(=O)O)[C@@H]1CCC1=CC(=O)CC[C@@H]12
- IC50 (BV-2): 18.1 µM
- viability at 24 h, 20 µM [1]: 124%

SMILES: C/C(=C\[C@H](O)C[C@@H](C)[C@H]1CC[C@@]2(C)C3=CC[C@H]4C(C)(C)C(=O)CC[C@]4(C)[C@@H]3CC[C@]12C)C(=O)O
- IC50 (A549): > 10 µM
- IC50 (SK-OV-3): > 10 µM
- IC50 (SK-MEL-2): 8.8 µM
- IC50 (HCT-15): > 10 µM
- IC50 (BV-2): 29.8 µM
- viability at 24 h, 20 µM [1]: 125%
- Activity (C6 [2]): 140.9%
- viability at 24 h, 20 µM [3]: 111%

SMILES: C=C(CC(=O)C[C@@H](C)[C@]1(C)CCC(=C)[C@]12CC[C@@H]1C2=CC[C@@H](C(=C)C)[C@]1(C)CCC(=O)O)C(=O)O
- Activity (C6 [2]): 173.3%
- viability at 24 h, 20 µM [3]: 112%

SMILES: CC(=O)/C=C/C1[C@](C)(O)CC[C@H]2C(C)(C)CCC[C@]12C (stereo not given in full)
- IC50 (BV-2): 9.8 µM
- viability at 24 h, 20 µM [1]: 114%
